From ChEMBL document CHEMBL4339195, “Di-aryl Sulfonamide Motif Adds π-Stacking Bulk in Negative Allosteric Modulators of the NMDA Receptor” (ACS Med Chem Lett, 2019)
pIC50: −log10 of the molar value. The source made the active and inactive calls. The calls are words filed in the database; no cut-off is given here.

Experiments:
[1] = target: T1, Glutamate NMDA receptor; Grin1/Grin2c (Rattus norvegicus) (UniProt P35439+Q00961); experiment: Negative allosteric modulation of recombinant rat GluN1/GluN2C expressed in Xenopus laevis oocytes assessed as inhibition of glutamate/glycine-induced current response at saturated concentration at -40 mV holding potential by two-electrode voltage clamp method relative to glutamate/glycine; type: cell-based
Method in brief: (§1)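 Hill fit of the composite concentration-response curve in oocytes, with agonist 100 µM glutamate plus 30 µM glycine. Residual response in saturating compound is either fixed at 0 or fitted. 8-16 oocytes from 2-3 frogs.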

[2] = target: T2, Ionotropic glutamate receptor NMDA 1/2D (Rattus norvegicus) (UniProt P35439+Q62645); experiment: Negative allosteric modulation of recombinant rat GluN1/GluN2D expressed in Xenopus laevis oocytes assessed as inhibition of glutamate/glycine-induced current response at 30 uM at -40 mV holding potential by two-electrode voltage clamp method relative to glutamate/glycine; type: cell-based; conditions: for residual activity: values are per cent of control
Method in brief: (§2)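 Oocytes recorded while the drug is co-applied with a maximally effective 100 µM glutamate plus 30 µM glycine. Response is expressed as percent of the glutamate/glycine control. IC50 comes from a Hill fit to the average composite concentration-response curve. 8-16 oocytes from 2-3 frogs per compound and receptor.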

[3] = target: T2, Ionotropic glutamate receptor NMDA 1/2D (Rattus norvegicus); experiment: Negative allosteric modulation of recombinant rat GluN1/GluN2D expressed in Xenopus laevis oocytes assessed as inhibition of glutamate/glycine-induced current response at saturated concentration at -40 mV holding potential by two-electrode voltage clamp method relative to glutamate/glycine; type: cell-based; method in brief: as §1
[4] = target: T1, Glutamate NMDA receptor; Grin1/Grin2c (Rattus norvegicus); experiment: Negative allosteric modulation of recombinant rat GluN1/GluN2C expressed in Xenopus laevis oocytes assessed as inhibition of glutamate/glycine-induced current response at 30 uM at -40 mV holding potential by two-electrode voltage clamp method relative to glutamate/glycine; type: cell-based; conditions: for residual activity: values are per cent of control; method in brief: as §2
[5] = target: T3, Glutamate NMDA receptor; Grin1/Grin2a (Rattus norvegicus) (UniProt P35439+Q00959); experiment: Negative allosteric modulation of recombinant rat GluN1/GluN2A expressed in Xenopus laevis oocytes assessed as remaining glutamate/glycine-induced current response at 6 uM at -40 mV holding potential by two-electrode voltage clamp method relative to glutamate/glycine
[6] = target: T2, Ionotropic glutamate receptor NMDA 1/2D (Rattus norvegicus); experiment: Negative allosteric modulation of recombinant rat GluN1/GluN2D expressed in Xenopus laevis oocytes assessed as residual glutamate/glycine-induced current response at 10 uM at -40 mV holding potential by two-electrode voltage clamp method relative to glutamate/glycine
[7] = target: Glutamate NMDA receptor; Grin1/Grin2a (Rattus norvegicus, UniProt P35439+Q00959); experiment: Negative allosteric modulation of recombinant rat GluN1/GluN2A expressed in Xenopus laevis oocytes assessed as inhibition of glutamate/glycine-induced current response at -40 mV holding potential by two-electrode voltage clamp method; type: cell-based; method in brief: as §2
[8] = target: T1, Glutamate NMDA receptor; Grin1/Grin2c (Rattus norvegicus); experiment: Negative allosteric modulation of recombinant rat GluN1/GluN2C expressed in Xenopus laevis oocytes assessed as remaining glutamate/glycine-induced current response at 10 uM at -40 mV holding potential by two-electrode voltage clamp method relative to glutamate/glycine
[9] = target: Ionotropic glutamate receptor NMDA 1/2D (Rattus norvegicus, UniProt P35439+Q62645); experiment: Negative allosteric modulation of recombinant rat GluN1/GluN2D expressed in Xenopus laevis oocytes assessed as inhibition of glutamate/glycine-induced current response at -40 mV holding potential by two-electrode voltage clamp method; type: cell-based; method in brief: as §2
[10] = target: Glutamate NMDA receptor; Grin1/Grin2c (Rattus norvegicus, UniProt P35439+Q00961); experiment: Negative allosteric modulation of recombinant rat GluN1/GluN2C expressed in Xenopus laevis oocytes assessed as inhibition of glutamate/glycine-induced current response at -40 mV holding potential by two-electrode voltage clamp method; type: cell-based; method in brief: as §2
[11] = target: T3, Glutamate NMDA receptor; Grin1/Grin2a (Rattus norvegicus); experiment: Negative allosteric modulation of recombinant rat GluN1/GluN2A expressed in Xenopus laevis oocytes assessed as residual glutamate/glycine-induced current response at 30 uM at -40 mV holding potential by two-electrode voltage clamp method relative to glutamate/glycine
[12] = target: T1, Glutamate NMDA receptor; Grin1/Grin2c (Rattus norvegicus); experiment: Potency index, ratio of NP11999 IC50 to test compound IC50 for negative allosteric modulation of recombinant rat GluN1/GluN2C expressed in Xenopus laevis oocytes assessed as inhibition of glutamate/glycine-induced current response; type: cell-based
[13] = target: T2, Ionotropic glutamate receptor NMDA 1/2D (Rattus norvegicus); experiment: Potency index, ratio of NP11999 IC50 to test compound IC50 for negative allosteric modulation of recombinant rat GluN1/GluN2D expressed in Xenopus laevis oocytes assessed as inhibition of glutamate/glycine-induced current response; type: cell-based
[14] = organism: Rattus norvegicus; experiment: Negative allosteric modulation of rat GABAA rho expressed in Xenopus laevis oocytes assessed as inhibition of GABA-induced current response at 30 uM at -40 mV holding potential by two-electrode voltage clamp method relative to GABA alone; type: cell-based
Method in brief: (§3)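 Oocyte two-electrode voltage clamp at -40 mV holding. Test compound co-applied with agonist; response given as percent of the mean of control and recovery currents to agonist alone. Agonists: 100 µM glutamate (AMPA, kainate), 100 µM GABA (GABA receptors), 100 µM glycine (glycine receptor), 100 µM serotonin (5-HT3A), 9 µM ATP (P2X), 1 µM acetylcholine (nicotinic).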

[15] = target: Glutamate receptor ionotropic, kainate 2 (Rattus norvegicus) (UniProt P42260); experiment: Negative allosteric modulation of rat GluK2 expressed in Xenopus laevis oocytes assessed as inhibition of glutamate-induced current response at 30 uM at -40 mV holding potential in presence of concanavalin A by two-electrode voltage clamp method relative to glutamate alone; type: cell-based; method in brief: as §3
Glutamate receptor ionotropic, kainate 2 (Rattus norvegicus), sequence (P42260 whole entry): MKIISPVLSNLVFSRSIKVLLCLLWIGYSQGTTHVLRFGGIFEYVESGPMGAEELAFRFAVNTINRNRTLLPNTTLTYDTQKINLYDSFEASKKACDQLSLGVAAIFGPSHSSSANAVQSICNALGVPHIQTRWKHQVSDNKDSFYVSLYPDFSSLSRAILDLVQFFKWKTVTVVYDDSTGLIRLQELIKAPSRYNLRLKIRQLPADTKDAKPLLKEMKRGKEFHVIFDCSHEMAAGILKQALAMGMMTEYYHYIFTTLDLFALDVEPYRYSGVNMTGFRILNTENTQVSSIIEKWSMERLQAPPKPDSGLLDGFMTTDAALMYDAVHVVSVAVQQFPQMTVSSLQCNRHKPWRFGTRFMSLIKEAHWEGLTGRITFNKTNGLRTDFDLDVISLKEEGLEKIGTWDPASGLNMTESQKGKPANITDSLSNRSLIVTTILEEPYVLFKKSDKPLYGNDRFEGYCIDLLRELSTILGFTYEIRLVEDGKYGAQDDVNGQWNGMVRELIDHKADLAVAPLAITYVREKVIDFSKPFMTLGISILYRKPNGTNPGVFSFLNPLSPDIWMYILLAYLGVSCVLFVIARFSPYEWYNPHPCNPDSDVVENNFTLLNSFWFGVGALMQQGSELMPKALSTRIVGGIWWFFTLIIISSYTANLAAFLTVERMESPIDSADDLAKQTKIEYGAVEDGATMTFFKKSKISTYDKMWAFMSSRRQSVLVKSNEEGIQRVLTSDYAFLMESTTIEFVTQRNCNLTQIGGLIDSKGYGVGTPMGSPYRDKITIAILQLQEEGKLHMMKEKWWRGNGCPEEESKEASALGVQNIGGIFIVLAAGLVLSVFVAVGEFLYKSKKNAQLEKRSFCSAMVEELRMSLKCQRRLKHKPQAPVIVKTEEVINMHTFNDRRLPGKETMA

[16] = tested on: Glutamate receptor 3 (Homo sapiens), P42263 [L513Y]; experiment: Negative allosteric modulation of human GluA3 L513Y mutant expressed in Xenopus laevis oocytes assessed as inhibition of glutamate-induced current response at 30 uM at -40 mV holding potential by two-electrode voltage clamp method relative to glutamate alone; type: cell-based; method in brief: as §3
Glutamate receptor 3 (Homo sapiens), P42263 [L513Y], sequence (P42263 whole entry L513Y): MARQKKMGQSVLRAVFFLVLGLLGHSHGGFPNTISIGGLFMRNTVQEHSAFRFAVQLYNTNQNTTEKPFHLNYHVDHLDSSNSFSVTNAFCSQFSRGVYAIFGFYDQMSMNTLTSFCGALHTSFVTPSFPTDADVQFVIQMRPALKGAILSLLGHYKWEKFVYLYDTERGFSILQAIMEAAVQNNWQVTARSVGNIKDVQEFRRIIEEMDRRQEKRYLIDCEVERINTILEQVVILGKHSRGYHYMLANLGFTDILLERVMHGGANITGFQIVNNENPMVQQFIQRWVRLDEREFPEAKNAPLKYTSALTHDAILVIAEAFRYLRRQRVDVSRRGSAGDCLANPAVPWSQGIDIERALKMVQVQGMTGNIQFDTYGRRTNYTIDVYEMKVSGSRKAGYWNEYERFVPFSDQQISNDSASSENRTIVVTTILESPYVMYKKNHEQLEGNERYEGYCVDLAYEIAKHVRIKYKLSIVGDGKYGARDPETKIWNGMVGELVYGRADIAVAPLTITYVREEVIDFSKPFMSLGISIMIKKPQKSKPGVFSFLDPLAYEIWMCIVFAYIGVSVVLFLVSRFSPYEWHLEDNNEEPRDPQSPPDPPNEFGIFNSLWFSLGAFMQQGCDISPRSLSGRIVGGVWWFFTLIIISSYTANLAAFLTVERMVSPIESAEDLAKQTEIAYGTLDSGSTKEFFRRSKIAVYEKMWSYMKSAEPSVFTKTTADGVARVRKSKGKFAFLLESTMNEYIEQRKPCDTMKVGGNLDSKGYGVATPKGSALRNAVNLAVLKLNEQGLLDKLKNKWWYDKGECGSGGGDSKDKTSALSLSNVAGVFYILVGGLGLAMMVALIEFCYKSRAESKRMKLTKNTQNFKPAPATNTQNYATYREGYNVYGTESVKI

[17] = target: T4, Glycine receptor subunit alpha-1 (Rattus norvegicus) (UniProt P07727); experiment: Negative allosteric modulation of rat glycine alpha1 expressed in Xenopus laevis oocytes assessed as inhibition of glycine-induced current response at 30 uM at -40 mV holding potential by two-electrode voltage clamp method relative to glycine alone; type: cell-based; method in brief: as §3
T4 sequence (whole entry): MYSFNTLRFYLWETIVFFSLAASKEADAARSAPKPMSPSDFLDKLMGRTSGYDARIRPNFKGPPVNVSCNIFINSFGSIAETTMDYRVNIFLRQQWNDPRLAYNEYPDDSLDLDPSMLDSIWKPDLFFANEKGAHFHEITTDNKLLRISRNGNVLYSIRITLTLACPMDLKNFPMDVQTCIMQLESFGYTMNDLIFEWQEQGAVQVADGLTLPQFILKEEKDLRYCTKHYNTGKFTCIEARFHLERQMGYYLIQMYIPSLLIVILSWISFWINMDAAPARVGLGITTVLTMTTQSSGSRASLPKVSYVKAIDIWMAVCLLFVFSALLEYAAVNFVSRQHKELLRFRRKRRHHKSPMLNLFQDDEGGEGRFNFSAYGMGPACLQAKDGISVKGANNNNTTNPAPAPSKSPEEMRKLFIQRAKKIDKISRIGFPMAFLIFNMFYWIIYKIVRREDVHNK

[18] = tested on: Glutamate receptor 4 (Homo sapiens), P48058 [L505Y]; experiment: Negative allosteric modulation of human GluA4 L505Y mutant expressed in Xenopus laevis oocytes assessed as inhibition of glutamate-induced current response at 30 uM at -40 mV holding potential by two-electrode voltage clamp method relative to glutamate alone; type: cell-based; method in brief: as §3
Glutamate receptor 4 (Homo sapiens), P48058 [L505Y], sequence (P48058 whole entry L505Y): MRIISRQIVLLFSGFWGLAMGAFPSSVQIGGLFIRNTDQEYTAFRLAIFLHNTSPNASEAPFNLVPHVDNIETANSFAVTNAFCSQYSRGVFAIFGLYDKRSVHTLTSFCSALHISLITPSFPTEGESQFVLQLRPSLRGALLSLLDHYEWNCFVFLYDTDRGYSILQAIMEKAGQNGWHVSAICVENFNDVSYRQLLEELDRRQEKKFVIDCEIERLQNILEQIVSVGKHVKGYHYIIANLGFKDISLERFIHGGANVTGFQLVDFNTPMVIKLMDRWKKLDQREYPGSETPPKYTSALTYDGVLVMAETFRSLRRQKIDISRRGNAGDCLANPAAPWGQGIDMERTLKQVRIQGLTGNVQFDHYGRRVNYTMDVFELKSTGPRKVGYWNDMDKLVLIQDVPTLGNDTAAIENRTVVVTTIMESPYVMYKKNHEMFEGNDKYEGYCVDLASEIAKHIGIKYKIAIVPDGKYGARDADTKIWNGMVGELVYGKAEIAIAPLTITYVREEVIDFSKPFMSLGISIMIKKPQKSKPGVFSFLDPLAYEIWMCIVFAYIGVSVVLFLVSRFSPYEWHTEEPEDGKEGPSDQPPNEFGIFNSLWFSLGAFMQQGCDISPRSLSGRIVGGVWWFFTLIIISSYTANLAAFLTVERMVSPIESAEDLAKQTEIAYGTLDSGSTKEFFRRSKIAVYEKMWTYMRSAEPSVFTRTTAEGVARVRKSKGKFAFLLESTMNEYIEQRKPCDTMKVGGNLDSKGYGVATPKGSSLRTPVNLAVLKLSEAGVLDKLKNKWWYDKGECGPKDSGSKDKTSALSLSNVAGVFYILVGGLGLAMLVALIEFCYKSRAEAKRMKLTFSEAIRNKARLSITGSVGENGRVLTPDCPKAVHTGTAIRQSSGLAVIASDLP

[19] = target: Glutamate receptor 1 (Rattus norvegicus) (UniProt P19490); experiment: Negative allosteric modulation of recombinant rat GluA1 expressed in Xenopus laevis oocytes assessed as inhibition of glutamate-induced current response at 30 uM at -40 mV holding potential by two-electrode voltage clamp method relative to glutamate alone; type: cell-based; method in brief: as §3
Glutamate receptor 1 (Rattus norvegicus), sequence (P19490 whole entry): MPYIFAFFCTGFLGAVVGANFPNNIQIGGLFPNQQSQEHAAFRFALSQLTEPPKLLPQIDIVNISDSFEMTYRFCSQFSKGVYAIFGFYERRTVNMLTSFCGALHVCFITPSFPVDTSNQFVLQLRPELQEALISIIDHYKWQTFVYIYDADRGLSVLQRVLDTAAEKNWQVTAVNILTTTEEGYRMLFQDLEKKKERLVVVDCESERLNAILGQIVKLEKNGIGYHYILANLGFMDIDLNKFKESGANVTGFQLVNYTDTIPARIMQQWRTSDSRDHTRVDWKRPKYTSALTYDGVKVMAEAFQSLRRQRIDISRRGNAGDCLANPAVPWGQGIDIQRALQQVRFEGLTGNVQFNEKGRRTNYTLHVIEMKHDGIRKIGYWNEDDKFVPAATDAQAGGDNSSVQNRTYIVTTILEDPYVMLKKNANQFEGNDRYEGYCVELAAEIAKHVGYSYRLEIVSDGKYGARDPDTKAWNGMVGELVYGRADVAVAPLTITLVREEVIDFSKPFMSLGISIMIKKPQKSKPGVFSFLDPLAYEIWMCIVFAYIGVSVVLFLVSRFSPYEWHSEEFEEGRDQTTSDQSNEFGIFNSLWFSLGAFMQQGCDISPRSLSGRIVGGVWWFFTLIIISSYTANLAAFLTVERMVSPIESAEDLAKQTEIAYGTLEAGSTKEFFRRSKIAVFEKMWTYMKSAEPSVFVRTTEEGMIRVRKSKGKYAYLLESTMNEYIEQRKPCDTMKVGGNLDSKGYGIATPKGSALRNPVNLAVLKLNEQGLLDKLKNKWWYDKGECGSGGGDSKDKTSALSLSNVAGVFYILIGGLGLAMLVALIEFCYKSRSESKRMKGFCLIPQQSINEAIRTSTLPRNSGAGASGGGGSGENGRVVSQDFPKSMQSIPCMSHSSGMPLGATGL

[20] = target: CHRNA1/CHRNB1/CHRNG/CHRND (Rattus norvegicus) (UniProt P25109+P25108+P25110+P18916); experiment: Negative allosteric modulation of rat alpha1betagammadelta nACHR expressed in Xenopus laevis oocytes assessed as inhibition of acetylcholine-induced current response at 30 uM at -40 mV holding potential by two-electrode voltage clamp method relative to acetylcholine alone; type: cell-based; method in brief: as §3
[21] = target: T5, 5-hydroxytryptamine receptor 3A (Rattus norvegicus) (UniProt P35563); experiment: Negative allosteric modulation of rat 5HT3A expressed in Xenopus laevis oocytes assessed as inhibition of serotonin-induced current response at 30 uM at -40 mV holding potential by two-electrode voltage clamp method relative to serotonin alone; type: cell-based; method in brief: as §3
T5 sequence (whole entry): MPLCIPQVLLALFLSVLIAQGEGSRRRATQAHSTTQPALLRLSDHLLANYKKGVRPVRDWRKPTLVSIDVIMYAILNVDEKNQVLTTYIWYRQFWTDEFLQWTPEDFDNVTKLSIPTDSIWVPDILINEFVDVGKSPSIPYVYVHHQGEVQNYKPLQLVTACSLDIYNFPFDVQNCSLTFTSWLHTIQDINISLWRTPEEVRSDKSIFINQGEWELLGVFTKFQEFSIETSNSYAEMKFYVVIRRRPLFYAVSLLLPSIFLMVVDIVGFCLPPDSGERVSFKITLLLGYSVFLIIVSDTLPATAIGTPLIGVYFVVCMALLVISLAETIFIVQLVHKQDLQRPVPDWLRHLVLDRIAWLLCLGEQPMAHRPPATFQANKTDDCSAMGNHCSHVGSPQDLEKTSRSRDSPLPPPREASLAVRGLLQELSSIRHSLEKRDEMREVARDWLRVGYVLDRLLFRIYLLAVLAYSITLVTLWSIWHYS

[22] = organism: Homo sapiens; experiment: Negative allosteric modulation of human GluA2 R607Q mutant expressed in Xenopus laevis oocytes assessed as inhibition of glutamate-induced current response at 30 uM at -40 mV holding potential by two-electrode voltage clamp method relative to glutamate alone; type: cell-based; method in brief: as §3
[23] = organism: Rattus norvegicus; experiment: Negative allosteric modulation of rat GABAA alpha1beta2gamma2S expressed in Xenopus laevis oocytes assessed as inhibition of GABA-induced current response at 30 uM at -40 mV holding potential by two-electrode voltage clamp method relative to GABA alone; type: cell-based; method in brief: as §3

Row | SMILES | inhibition [1] [%] | inhibition [3] [%] | residual activity [2] [%] | residual activity [4] [%] | pIC50 [9] | pIC50 [10] | other results
1 | CCN(CC)C(=O)Oc1ccc(C(=O)Nc2ccc(CCNS(=O)(=O)c3ccc(F)c(Cl)c3)cc2)cc1 | 0 | 0 |  |  |  |  | inhibition [2]: 26%; inhibition [4]: 21%
2 | O=C(NNC(=O)c1ccc(CNS(=O)(=O)c2ccc(F)c(Cl)c2)cc1)c1ccccc1 |  |  | < 15 | < 15 |  |  | residual activity [5]: 5.1%; residual activity [6]: 88%; pIC50 [7]: 6.77; residual activity [8]: 95%
3 | CCN(CC)C(=O)Oc1ccc(C(=O)Nc2ccc(CCNS(=O)(=O)c3cccnc3)cc2)cc1 | 0 | 0 | 26 | 37 | 5.29 | 4.92 | 
4 | CCN(CC)C(=O)Oc1ccc(C(=O)Nc2ccc(C(=O)Nc3ccccc3)cc2)cc1 |  |  |  |  | < 4.00 |  | 
5 | CCN(CC)C(=O)Oc1ccc(C(=O)Nc2ccc(CNS(=O)(=O)c3cccnc3)cc2)cc1 | 0 | 0 | 45 | 58 | 4.62 | 4.46 | 
6 | CCN(CC)C(=O)Oc1ccc(C(=O)Nc2cccc(CCNC(=O)c3ccccc3)c2)cc1 |  |  | 49 | 56 | 4.54 | 4.43 | residual activity [11]: 82%
7 | CCN(CC)C(=O)Oc1ccc(C(=O)Nc2ccc(CCNS(=O)(=O)c3ccccc3)cc2)cc1 | 0 | 0 |  |  |  |  | inhibition [2]: 33%; inhibition [4]: 23%
8 | O=C(NCc1ccc(C(=O)NNC(=O)c2ccccc2)cc1)c1ccc(F)c(Cl)c1 |  |  |  |  |  |  | residual activity [11]: 102%
9 | CCN(CC)C(=O)Oc1ccc(C(=O)Nc2cccc(CCNS(=O)(=O)c3cccnc3)c2)cc1 | 0 | 0 | 8.6 | 8.5 | 5.57 | 5.49 | Ratio IC50 [12]: < 6; Ratio IC50 [13]: < 6
10 | CCN(CC)C(=O)Oc1ccc(C(=O)Nc2cccc(CNS(=O)(=O)c3ccccc3)c2)cc1 | 0 | 0 | 46 | 60 | 4.54 | 4.35 | 
11 | CCN(CC)C(=O)Oc1ccc(C(=O)Nc2ccc(CNS(=O)(=O)c3ccccc3)cc2)cc1 | 41 | 27 | 20 | 42 | 5.00 | 4.66 | 
12 | CCN(CC)C(=O)Oc1ccc(C(=O)Nc2cccc(CNS(=O)(=O)c3cccnc3)c2)cc1 | 0 | 0 | 42 | 52 | 4.64 | 4.47 | 
13 | CCN(CC)C(=O)Oc1ccc(C(=O)Nc2cccc(C(=O)Nc3ccccc3)c2)cc1 |  |  |  |  | 5.10 |  | 
14 | CCN(CC)C(=O)Oc1ccc(C(=O)Nc2cccc(CCNS(=O)(=O)c3ccc(F)c(Cl)c3)c2)cc1 | 0 | 0 | 28 | 41 | 5.89 | 5.62 | Ratio IC50 [12]: < 6; Ratio IC50 [13]: < 6
15 | CCN(CC)C(=O)Oc1ccc(C(=O)Nc2ccccc2)cc1 |  |  |  |  | 5.22 to 5.24 | 5.07 | residual activity [6]: 37%; residual activity [8]: 49%
16 | CCN(CC)C(=O)Oc1ccc(C(=O)Nc2cccc3cc[nH]c23)cc1 |  |  |  |  | 5.66 | 5.43 | inhibition [14]: Active; residual activity [6]: 16%; inhibition [15]: Active; inhibition [16]: Active; inhibition [17]: inactive; inhibition [18]: Active; inhibition [19]: Active; inhibition [20]: inactive; inhibition [21]: inactive; inhibition [22]: Active; residual activity [8]: 24%; inhibition [23]: Active
